The record followed here is ChEMBL document CHEMBL4680213, “Novel androgen receptor antagonist identified by structure-based virtual screening, structural optimization, and biological evaluation” (Eur J Med Chem, 2020).

Activity calls are given as the source filed them. No cut-off for these calls is given here.

For data set [1], the system named is LNCaP. Nature of the data set: Antiproliferative activity against human LNCaP cells assessed as reduction in cell proliferation measured after 72 hrs by MTT assay. The data set is classed as functional, cell-based. The method in brief:
(§1)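 LNCaP, C4-2, PC3 and DU145 seeded in RPMI-1640 with 5% charcoal-stripped serum (LNCaP 3×10^3, the others 1.5×10^3 cells/well). After 24 h at 37 °C, treated with 5 nM DHT and serial compound dilutions for 72 h. MTT 4 h, formazan dissolved overnight in 10% SDS-0.1% HCl-PBS. A570 read with 650 nm reference.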
(Tetrazolium assays rely on reduction of a dye to a coloured formazan, in cell work by metabolically active cells.)

A further data set deals with NIH3T3. Nature of the data set: Cytotoxicity against mouse NIH/3T3 cells assessed as reduction in cell viability at 50 uM after 24 hrs by MTT assay. To be noted: nih3t3, 24 h. The data set is classed as cell-based.
In a further data set the test system is DU-145. Nature of the data set: Antiproliferative activity against human DU-145 cells assessed as reduction in cell proliferation measured after 72 hrs by MTT assay. The data set is classed as functional, cell-based. The method in brief:
as §1

The target in data set [2] is T1, Androgen receptor (Homo sapiens) (UniProt P10275).
T1 sequence (whole entry): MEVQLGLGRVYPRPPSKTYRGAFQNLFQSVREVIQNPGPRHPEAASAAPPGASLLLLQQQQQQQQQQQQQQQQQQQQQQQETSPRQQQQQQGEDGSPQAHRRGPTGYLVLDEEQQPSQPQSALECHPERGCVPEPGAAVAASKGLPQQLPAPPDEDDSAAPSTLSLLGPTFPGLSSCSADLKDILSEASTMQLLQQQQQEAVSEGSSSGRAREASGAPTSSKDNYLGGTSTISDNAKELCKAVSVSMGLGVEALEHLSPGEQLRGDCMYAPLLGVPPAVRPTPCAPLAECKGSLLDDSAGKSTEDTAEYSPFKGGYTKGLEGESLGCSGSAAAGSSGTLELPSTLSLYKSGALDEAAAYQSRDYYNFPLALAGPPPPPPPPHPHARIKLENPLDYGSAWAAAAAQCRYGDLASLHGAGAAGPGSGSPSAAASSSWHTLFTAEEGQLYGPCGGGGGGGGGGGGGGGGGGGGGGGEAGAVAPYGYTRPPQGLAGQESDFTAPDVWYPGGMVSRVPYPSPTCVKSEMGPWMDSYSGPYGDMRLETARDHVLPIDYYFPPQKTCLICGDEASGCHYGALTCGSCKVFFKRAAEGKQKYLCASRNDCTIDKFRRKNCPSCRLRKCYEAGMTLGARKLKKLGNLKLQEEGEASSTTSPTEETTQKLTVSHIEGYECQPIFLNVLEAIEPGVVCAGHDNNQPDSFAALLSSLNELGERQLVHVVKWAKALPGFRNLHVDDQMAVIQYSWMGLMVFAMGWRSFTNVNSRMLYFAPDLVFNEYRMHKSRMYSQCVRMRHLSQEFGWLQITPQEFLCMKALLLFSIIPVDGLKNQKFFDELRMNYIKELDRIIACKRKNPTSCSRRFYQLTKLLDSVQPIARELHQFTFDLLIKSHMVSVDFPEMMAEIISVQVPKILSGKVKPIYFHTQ
Nature of the data set: Antagonist activity at androgen receptor in human LNCaP cells assessed as reduction in DHT-induced TMPRSS2 mRNA expression after 48 hrs by SYBR green dye based qPCR analysis. The data set is classed as cell-based. To be noted: filed as antagonist. The method in brief: (§2)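 LNCaP cells kept in medium with 5% charcoal-stripped serum in six-well plates. Treated with DHT 5 nM plus compound at 0.1, 1 or 10 μM, or DMSO. mRNA extracted 48 h after treatment, reverse transcribed and quantified by qPCR.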

The test system of the next data set is LNCaP C4-2. Nature of the data set: Antiproliferative activity against human LNCaP C4-2 cells assessed as reduction in cell proliferation measured after 72 hrs by MTT assay. The format is functional, cell-based. Summed up:
as §1

Data set [3] has as its target T2, Androgen receptor (Homo sapiens, UniProt P10275).
T2 sequence (P10275 whole entry): T1 sequence (whole entry)
The format is cell-based, LNCaP.

The subject of the next data set is PC-3. Nature of the data set: Antiproliferative activity against human PC-3 cells assessed as reduction in cell proliferation measured after 72 hrs by MTT assay. The data set is classed as functional, cell-based. Summed up:
as §1

The test system of data set [4] is LNCaP. Nature of the data set: Effect on prostate specific antigen mRNA expression in human LNCaP cells at 0.1 to 10 uM measured after 48 hrs by SYBR green dye based qPCR analysis. The format is functional, cell-based. To be noted: dose 0.1-10 µM. The method in brief:
as §2

Data set [5] addresses T1, Androgen receptor (Homo sapiens). Nature of the data set: Displacement of fluormone-AL green from GST-tagged androgen receptor LBD (unknown origin) at 10 uM measured after 4 hrs by fluorescence polarization assay. To be noted: filed as antagonist. The method in brief:
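PolarScreen AR competitor assay. Compound mixed with GST-tagged AR-LBD and Fluormone AL Green in AR Green assay buffer, incubated 4 h at room temperature protected from light. Fluorescence polarization (mP) measured.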

The target in data set [6] is T2, Androgen receptor. Nature of the data set: Displacement of fluormone-AL green from GST-tagged androgen receptor LBD (unknown origin) measured after 4 hrs by fluorescence polarization assay.
Data set [7] deals with T1, Androgen receptor (Homo sapiens). Nature of the data set: Antagonist activity at androgen receptor in human LNCaP cells transfected with ARR2 PB-eGFP assessed as inhibition of DHT-induced transcriptional activity at 10 uM measured after 3 days by fluorescence assay relative to control. The data set is classed as cell-based. As to conditions: filed as antagonist, time 3.0 day. Summed up:
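LNCaP-ARR2PB-eGFP reporter cells in RPMI-1640 starved 5 days in 5% charcoal-stripped serum. Seeded at 3.5×10^4 cells/well, 24 h at 37 °C, 5% CO2. Co-treated with 5 nM DHT and compound at 10 µM (screen) or 0–50 µM. Fluorescence read after 3 days (ex 485, em 535 nm).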

For data set [8], the target named is T3, Prostate-specific antigen (Homo sapiens, UniProt P07288).
T3 sequence (P07288 whole entry): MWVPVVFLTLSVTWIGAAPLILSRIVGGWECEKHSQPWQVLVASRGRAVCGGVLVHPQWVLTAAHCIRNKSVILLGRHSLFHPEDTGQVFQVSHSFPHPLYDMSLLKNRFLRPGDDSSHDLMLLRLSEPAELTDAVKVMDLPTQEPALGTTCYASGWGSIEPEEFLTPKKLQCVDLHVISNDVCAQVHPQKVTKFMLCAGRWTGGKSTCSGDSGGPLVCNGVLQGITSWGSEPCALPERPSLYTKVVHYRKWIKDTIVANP
Nature of the data set: Inhibition of prostate specific antigen in human LNCaP cells. The data set is classed as cell-based.

`Brc1ccc(C2Nc3ccc4ccccc4c3C3C=CCC32)cc1` (stereo unspecified): the outcome with LNCaP [1], in the data set on DU-145, in the data set on LNCaP C4-2, in the data set with PC-3 and in the data set on LNCaP [4] was Active. Moreover, the Activity result is “Non-Toxic” with NIH3T3 and “Dose-dependent effect” in data set [2]. Also, the IC50 – broadly, the concentration at which inhibition is half-maximal – against Androgen receptor [3] came out at 150 nM. Also, the inhibition (usually how much of the control response was suppressed) in [5] was “Active”.
Take `CCOC(=O)C1Nc2ccc3ccccc3c2C2C=CCC12` (stereo unspecified): at Androgen receptor [3], half-maximal inhibition (IC50) required 820 nM. Further, the inhibition entry in data set [5] was “Active”.
Turning to `Clc1ccc(C2Nc3ccc4ccccc4c3C3C4CCC(C4)C23)cc1` (stereo unspecified), it took 7450 nM to reach half-maximal inhibition against Androgen receptor [3] (IC50).
For `Clc1ccc(C2Nc3ccc4ccccc4c3C3C=CCC32)cc1` (stereo unspecified), the IC50 against Androgen receptor [3] was 1920 nM. For the same molecule, the inhibition entry in [5] was “Active”.
Turning to `Clc1ccccc1C1Nc2ccc3ccccc3c2C2C=CCC21` (stereo unspecified), the values for the IC50 on Androgen receptor [6] and at Androgen receptor [3] were 4.02 µM and 2400 nM, respectively. Moreover, the Activity entry with NIH3T3 is reported as “Non-Toxic”. In addition, the inhibition in data set [7] was greater than 50%. The outcome in the data set on DU-145, in the data set with LNCaP C4-2 and in the data set on PC-3 was Active. For the same molecule, the inhibition result in data set [5] was “Active”.
The molecule `Clc1ccc(C2Nc3ccc4ccccc4c3C3OCCCC23)c(Cl)c1` (stereo unspecified) had an IC50 on Androgen receptor [3] of 20400 nM.
Turning to `Fc1ccccc1C1Nc2ccc3ccccc3c2C2C=CCC21` (stereo unspecified), the midpoint of inhibition on Androgen receptor [3], the IC50, lay at 220 nM. Moreover, the inhibition entry in [5] is “Active”.
Regarding `c1ccc(C2Nc3ccc4ccccc4c3C3C4CCC(C4)C23)cc1` (stereo unspecified), the IC50 on Androgen receptor [3] was 5600 nM.
For `CNC(=O)c1ccc(N2C(=S)N(c3ccc(C#N)c(C(F)(F)F)c3)C(=O)C2(C)C)cc1F` [ENZALUTAMIDE], the result in the data set on LNCaP [1], in the data set with DU-145, in the data set with LNCaP C4-2 and in the data set on PC-3 was Active. The IC50 in data set [8] was found to be 130 nM.
